Source: PubChem BioAssay
IMP-1 inhibitor = blocks Pseudomonas aeruginosa IMP-1 metallo-beta-lactamase; purified IMP-1, nitrocefin hydrolysis, epi-absorbance fluorescence; AID 1556; inhibition, % at 5.6 µM; 290,000 compounds, 0.45% hits;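 active means inhibition above the mean plus 3 SD of all compounds in the same screening run, cut at about 4.5% in these data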;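 further: 0% = IMP-1 with DMSO and 100% = DMSO wells lacking enzyme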
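System: Purified recombinant IMP-1 metallo-beta-lactamase enzyme | Measured by: Fluorescence quenching readout, ex 480/em 530 nm | Replication: Singlicate | Incubation: 15 min preincubation plus 25 min reaction at 25 °C | Evaluation: Percent inhibition from optical density relative to buffer-blank wells | Benchmarks: DMSO with and without IMP-1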
SUMO Mot1 rescue = SUMOylation pathway inhibition by Mot1-301 growth rescue; S. cerevisiae Mot1-301 growth rescue, ATP luminescence, 38.5C; percent above DMSO median, 100 means doubled; growth rescue, % at 18.8 µM; 320,000 compounds, 1% hits;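 active means every valid replicate shows activation above 250% relative to neutral control wells; inactive means the rest, any valid replicate at or below 250%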;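 further: OY570 slx delta 5 strain wells were the positive control but not used for scaling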
NALP1 inh = NALP1 inhibition | S. cerevisiae NALP1/ASC/caspase-1 growth, X-gal OD620, 72 h | inhibition, % at 10 µM | 280,000 compounds, 0.61% hits | AID 2071; in the data active means inhibition mostly above about 24%, no sharp cut-off; inactive means mostly below about 32%
UBC9 SUMO inh = inhibitors of human SUMOylation (UBC9); P63279; HTRF SUMOylation assay, SAE1/SAE2 + UBC9, in vitro; inhibition, % at 35 µM; 290,000 compounds, 0.36% hits; AID 2006; in the data active means inhibition above about 50%, passing the limit was not always enough
Target sequence (P63279 whole entry, looked up): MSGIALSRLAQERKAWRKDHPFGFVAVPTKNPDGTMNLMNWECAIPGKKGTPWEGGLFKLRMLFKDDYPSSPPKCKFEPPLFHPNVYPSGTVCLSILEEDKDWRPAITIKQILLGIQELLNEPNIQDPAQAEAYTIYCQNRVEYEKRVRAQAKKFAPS
FID counter = fluorescent intercalator displacement, NS3 helicase counter-screen. 290,000 compounds, 0.17% hits. DNA fluorescent intercalator displacement, fluorescence. inhibition, % at 7.9 µM; in the data active means inhibition above about 37%;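 further: 0% = vehicle and 100% = reference compound; higher means more ethidium bromide displaced from hairpin DNA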
VIM-2 inhibitor = blocks Pseudomonas aeruginosa VIM-2 metallo-beta-lactamase; inhibition, % at 5.6 µM; 290,000 compounds, 0.89% hits; purified VIM-2, nitrocefin hydrolysis, epi-absorbance fluorescence;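 active means inhibition above the mean of all tested compounds plus 3 SD, cutoff set per screening run, cut at about 7.5% in these data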;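 further: red hydrolysis product quenches plate fluorescence so inhibitors raise well fluorescence; 0% = enzyme with DMSO and 100% = DMSO without enzyme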
Mot1 SUMO dose = SUMO pathway inhibitors in yeast Mot1-301 growth. S. cerevisiae Mot1-301 galactose growth, ATP luminescence, 24 h; -100 = growth of slx-deleted rescue strain. shares compounds with SUMO Mot1 rescue. AID 493004. 2,300 tested, under 10 active. growth activity, percent, % at 42 µM;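 active means Signal drops as the depositor expects, and the fitted half-maximal dose is no more than ten times the top valid tested dose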;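 further: more negative values mean stronger growth rescue toward the control strain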
* hit, by the source's call; . = not tested or not shown; + = active, no number; [ ] = dose if it differs, or a comment. Compounds with a hit are over-represented: about 2.9% of the library has one in this group of screens.

SMILES | IMP-1 inhibitor | SUMO Mot1 rescue | NALP1 inh | UBC9 SUMO inh | FID counter | VIM-2 inhibitor | Mot1 SUMO dose
N#Cc1ccsc1NC(=O)CN1CCN(Cc2ccccc2)CC1 | -3 | -6 | 7 | -3 | 1 | -5 | .
COc1cc(C(c2c(C(=O)O)[nH]c3ccccc23)c2c(C(=O)O)[nH]c3ccccc23)ccc1OCc1ccccc1 | -1 | -19 | -3 | 20 | -5 | 0 | .
Cc1ccccc1NC(=O)N1CCN(c2ncccn2)CC1 | -5 | -11 | 10 | 15 | -12 | -3 | .
CC(=O)C(Sc1ccc2nnc(-c3cccnc3)n2n1)C(C)=O | -3 | -4 | 9 | 13 | 2 | 3 | .
COc1ccc(-c2c(C)nn3c(C)cc(C)nc23)cc1 | -1 | 519* | 12 | -1 | -14 | 4 | 0
Cc1ccc(-c2[nH]ncc2/C=N/n2c(COc3ccccc3)nc3ccccc3c2=O)cc1 | -4 | -9 | -12 | 0 | -8 | -2 | .
COc1ccc(S(=O)(=O)NC(C)C(=O)NCc2ccccn2)cc1Cl (centres undefined) | -2 | 386* | 9 | -9 | -8 | 0 | 0
CN(C)c1ccc(C2CC(c3cccc(NS(C)(=O)=O)c3)=NN2C(=O)c2ccccc2)cc1 (centres undefined) | 0 | -4 | -1 | -19 | -5 | 1 | .
COc1ccc(OC)c(NC(=O)COC(=O)c2c3c(nc4ccccc24)CCCC3)c1 | -5 | -1 | 4 | -2 | -26 | -2 | .
O=C(Nc1ccsc1C(=O)NC1CCCCC1)c1ccccc1 | 0 | -7 | 38 | 6 | 0 | -1 | .
c1ccc(CNc2ncnc3sc4c(c23)CCC4)nc1 | -3 | 818* | -18 | 13 | -15 | 10* | 0
O=C(Nc1ccccc1)N1CCN(CCc2ccccc2)CC1 | -3 | 392* | -13 | 13 | -1 | -4 | -1
CC1(C)NC(=O)N(CC(=O)O)C1=O | -5 | 574* | -4 | -10 | 1 | -6 | 0
COc1ccc(OC)c(NC(=O)CN(C)S(=O)(=O)c2ccc(Cl)cc2)c1 | -3 | 415* | 13 | -4 | -21 | -2 | 0
COC(=O)c1cccc(NC(=O)CN(c2ccc3c(c2)OCO3)S(C)(=O)=O)c1C | -3 | + | . | 20 | -11 | -2 | 1
Cc1cc([N+](=O)[O-])ccc1NC(=O)CSc1nccc(=O)[nH]1 | -3 | 378* | 4 | -6 | -3 | -3 | 0
O=S(=O)(CCNCc1cccs1)c1ccc(Cl)cc1 | -3 | -3 | 0 | 9 | -4 | -2 | .
COc1cccc(C2CC(c3cccc(NS(C)(=O)=O)c3)=NN2C(=O)c2ccccc2)c1OC (centres undefined) | -4 | 387* | 23 | 1 | -25 | -2 | 0
CN(C)S(=O)(=O)N1CCc2ccccc2C1 | -3 | + | 18 | 22 | -1 | -2 | 0
Cc1ccc(C(=O)NCC(=O)Nc2ccc3c(c2)OCCO3)cc1 | . | 580* | . | . | . | . | 0[21 µM]
O=C(/C=C/c1ccc(Cl)cc1Cl)Nc1cccc(S(=O)(=O)NC2=NCCCCC2)c1 | -3 | 547* | 27 | -7 | -2 | -1 | 1
CN(C(=O)COC(=O)c1ccc(=O)n(Cc2ccccc2)n1)C1CCS(=O)(=O)C1 (centres undefined) | . | -6 | . | . | . | . | .
Nc1nc(/C=C/c2ccc(F)cc2)nc(-c2ccccc2O)n1 | 1 | -15 | 17 | -23 | 3 | 1 | .
COc1cc(COc2ccc3c(C)c(CC(=O)O)c(=O)oc3c2C)cc(OC)c1OC | 0 | 628* | 22 | 18 | -28 | 0 | -1
COc1ccc2nc(NC(=O)c3cc(S(=O)(=O)N4CCOCC4)ccc3C)sc2c1 | -5 | 529* | -13 | -10 | -13 | -5 | 0
SMILES | IMP-1 inhibitor | SUMO Mot1 rescue | NALP1 inh | UBC9 SUMO inh | FID counter | VIM-2 inhibitor | Mot1 SUMO dose
Cc1ccc[n+](CC(=O)N2CCCCC2)c1C | -1 | -29 | . | -24 | 2 | -1 | .
CC[C@@H](C)[C@H](NC(=O)Cc1c(C)c2c(cc(C)c3c(C)c(C)oc32)oc1=O)C(=O)O | -1 | -7 | 23 | 45 | -32 | 3 | .
O=C(CNCc1ccccn1)Nc1ccc([N+](=O)[O-])cc1C(=O)Nc1ccccc1F | 2 | 21 | -7 | 0 | -16 | 3 | .
O=C1N=C(N2CCN(c3ccccc3)CC2)SC1Cc1ccccc1 (centres undefined) | -1 | 530* | 40* | 7 | -32 | 1 | 0
Cn1c(-c2ccco2)n[nH]c1=S | -3 | 16 | -9 | -5 | 8 | 3 | .
CC1(C)CC(=O)c2cn3c(nc2C1)nc1ccccc13 | -4 | 9 | 4 | 10 | -7 | -3 | .
O=C(O)c1cc(N/N=C/c2cccc3ccccc23)ccc1Cl | -1 | -6 | -7 | 10 | -20 | 0 | .
CCN(CC)CC(=O)Nc1ccc(Oc2ccc(NC(=O)CN(CC)CC)cc2)cc1 | -2 | 371* | 19 | -4 | 22 | -1 | 1
CCOC(=O)c1c(C)n(C)c2cc(-c3ccc(C)cc3)c(O)cc12 | -1 | 645* | 48 | 31 | -6 | -1 | 0
C/C(=C\C(=O)N1CCc2ccccc21)C(=O)O | -2 | 587* | 17 | -8 | 2 | 1 | 2
Cc1ccc(CSCC(=O)N(CCC(C)C)c2c(N)n(Cc3ccccc3)c(=O)[nH]c2=O)cc1 | . | 13 | . | . | . | . | .
Cc1ccc(-c2cc(C(=O)O)c3ccccc3n2)s1 | -2 | 891* | 21 | 34 | -4 | 0 | -1
COc1ccc(C(=O)N(CCc2ccccc2)Cc2ccccc2)c(OC)n1 | -2 | 658* | 22 | 0 | -41 | -2 | 0
COc1ccccc1N1C(=O)c2ccccc2NC1C(OC)OC (centres undefined) | -5 | + | -15 | 23 | -3 | -1 | 0
COc1cccc(-c2cc(C(F)(F)F)n3ncc(C(=O)O)c3n2)c1 | 0 | 2 | 17 | 6 | -11 | 3 | .
Cc1cccc(C=Nc2ccc3c4c(cccc24)CC3)c1O | -3 | 212 | 15 | 10 | -6 | 0 | .
OC(COCc1cccs1)CN1CCCCCC1 (centres undefined) | -4 | + | 38 | 7 | 1 | -4 | 0
c1ccc(-c2cc3cc4c(cc3cn2)OCO4)cc1 | . | 528* | . | . | . | . | 0
CCc1cc(/C(Cc2ccccn2)=N\O)c(O)cc1O | -5 | 486* | -11 | 12 | -4 | -7 | 0
CC(C)(C)c1ccc(CN(Cc2ccccc2)C(c2ccccn2)c2nnnn2C(C)(C)C)cc1 (centres undefined) | -1 | 505* | 5 | 6 | -17 | -1 | 0
Cc1ccc(OCc2cc(C(=O)N3CCCC(O)C3)no2)cn1 (centres undefined) | -1 | -20 | -6 | 6 | -10 | -1 | .
CCOc1ccc(C(=O)N/N=C/c2cc([N+](=O)[O-])cs2)cc1 | -3 | -2 | 3 | 18 | -1 | -1 | .
